In ChEMBL document CHEMBL3393001, “Flavonoids as noncompetitive inhibitors of Dengue virus NS2B-NS3 protease: inhibition kinetics and docking studies” (Bioorg Med Chem, 2015):
pIC50, pKd, pKi: −log10 of the molar value. In brackets after ≈: the same amount, converted by molar mass.

Key:
dengue virus type 2 = experiment: Antiviral activity against dengue virus 2 infected in african green monkey Vero cells assessed as reduction in viral replication dosed after adsorption with 200 FFU of virus for 1 hour by foci forming unit reduction assay; type: functional, organism-based
[1] = Inhibition of dengue virus 2 NS2B-NS3 serine protease assessed as reduction in hydrolysis of Boc-Gly-Arg-Arg-7-amino-4-methylcumarin substrate by Dixon plot; parameters: species or system dengue virus type 2
Outline: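 Recombinant DENV2 NS2B-NS3 at 47.63 nM in 200 mM Tris-HCl pH 9.5, 6 mM NaCl, 30% glycerol. Boc-Gly-Arg-Arg-AMC at 25–200 µM with inhibitor fixed at 10–32 µM; AMC release read at ex 380/em 460 nm. Analysed by Lineweaver-Burk and Dixon plots, with Ki = Kiapp/(1+[S]/Km), [S] […] Mean of three independent assays.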

[2] = Inhibition of dengue virus 3 NS2B-NS3 serine protease assessed as reduction in hydrolysis of Boc-Gly-Arg-Arg-7-amino-4-methylcumarin substrate; parameters: species or system dengue virus type 3
Outline: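 Recombinant DENV3 NS2B-NS3 (50 nM) was run in 50 mM Tris HCl pH 9.0 with 1 mM CHAPS and 100 substrate. Compounds in DMSO were screened at 50 final, with IC50 from serial dilutions over 0.5–200. Three independent determinations in duplicate; background-corrected 2-parameter fit (lower limit 0, upper 100).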

[3] = Binding affinity to NT-647-NHS fluorescent dye-labeled dengue virus 3 NS2B-NS3 serine protease incubated for 10 mins by microscale thermophoresis method; parameters: species or system dengue virus type 3
Outline: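 Recombinant DENV3 NS2B-NS3, dye-labeled, mixed 1:1 with ligand dilutions to a final 25 nM protein and 0.06–1000 µM ligand. Buffer: 50 mM Tris-HCl pH 9.0, 1 mM CHAPS, plus 10% DMSO and 0.05% Tween 20 on the ligand side only. After 10 min, capillary thermophoresis was measured. KD came from data fitting, mean of three independent assays.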

[4] = Inhibition of dengue virus 2 NS2B-NS3 serine protease assessed as reduction in hydrolysis of Boc-Gly-Arg-Arg-7-amino-4-methylcumarin substrate; parameters: species or system dengue virus type 2
[5] = Inhibition of dengue virus 3 NS2B-NS3 serine protease assessed as reduction in hydrolysis of Boc-Gly-Arg-Arg-7-amino-4-methylcumarin substrate by Dixon plot; parameters: species or system dengue virus type 3
[6] = Non-competitive inhibition of dengue virus 2 NS2B-NS3 serine protease assessed as reduction in hydrolysis of Boc-Gly-Arg-Arg-7-amino-4-methylcumarin substrate by Lineweaver-Burk plot and Dixon plot; parameters: species or system dengue virus type 2

SMILES | IC50 (dengue virus type 2) [µg/mL] | pIC50 [2] | pIC50 [4] | pKi [1] | pKd [3] | pKi [5] | pKi [6]
O=c1cc(-c2ccccc2)oc2cc(O)c(O)c(O)c12 [BAICALEIN] | 6.46 (≈ 23.9 µM) | – | – | – | – | – | –
O.O=c1c(O)c(-c2ccc(O)c(O)c2)oc2cc(O)cc(O)c12 [QUERCETIN DIHYDRATE] | 35.7 | 4.64 | 4.45 | 4.68 | 4.70 | 4.70 | –
C[C@@H]1O[C@@H](Oc2c(-c3ccc(O)c(O)c3)oc3cc(O)cc(O)c3c2=O)[C@H](O)[C@H](O)[C@H]1O [QUERCITRIN] | – | 4.49 | 4.36 | 4.59 | – | 4.55 | –

Second part, led by results:

IC50 (dengue virus type 2) [µg/mL] | pIC50 [2] | pIC50 [4] | SMILES | pKi [1] | pKd [3] | pKi [5] | pKi [6]
– | 4.56 | 4.42 | O=c1c(O)c(-c2ccc(O)cc2)oc2cc(O)cc(O)c12 [KAEMPFEROL] | 4.65 | – | 4.62 | –
55 (≈ 192 µM) | – | – | O=c1c(O)c(-c2ccc(O)c(O)c2)oc2cc(O)ccc12 [FISETIN] | – | – | – | –
– | 4.53 | 4.65 | O=c1c(O)c(-c2cc(O)c(O)c(O)c2)oc2cc(O)cc(O)c12 [MYRICETIN] | – | – | 4.59 | 5.33
– | 4.37 | 4.36 | O=c1c(O[C@@H]2O[C@H](CO)[C@@H](O)[C@H](O)[C@H]2O)c(-c2ccc(O)c(O)c2)oc2cc(O)cc(O)c12 [ISOQUERCETIN] | 4.59 | – | 4.43 | –
